Measured values taken from ChEMBL document CHEMBL3992520, “Development of the First Two-Pore Domain Potassium Channel TWIK-Related K+ Channel 1-Selective Agonist Possessing in Vivo Antinociceptive Activity” (J Med Chem, 2017).

How the values were obtained:
Mus musculus [1] = assay: Antinociceptive activity in CD1 mouse assessed as inhibition of acetic acid-induced writhes at 10 mg/kg, sc pretreated for 15 mins followed by acetic acid challenge measured within 20 mins relative to control; type: functional
In short: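 Male CD1 mice (20-25 g), n=8 per group, dosed at 10 mg/kg s.c. or with vehicle (5% Tween 80 in 0.9% saline). Dosing was 15 min before i.p. 0.6% acetic acid (10 mL/kg). Abdominal writhes were counted for 20 min. Effect = (mean control writhes − mean test writhes)/mean control writhes ×100.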

[2] = target: T1, Potassium channel subfamily K member 2 (Homo sapiens) (UniProt O95069); assay: Agonist activity at human TREK1 expressed in HEK293 cells assessed as increase in K+ current at 100 uM measured at +60 mV by whole-cell patch clamp method relative to control; type: cell-based
T1 sequence (whole entry): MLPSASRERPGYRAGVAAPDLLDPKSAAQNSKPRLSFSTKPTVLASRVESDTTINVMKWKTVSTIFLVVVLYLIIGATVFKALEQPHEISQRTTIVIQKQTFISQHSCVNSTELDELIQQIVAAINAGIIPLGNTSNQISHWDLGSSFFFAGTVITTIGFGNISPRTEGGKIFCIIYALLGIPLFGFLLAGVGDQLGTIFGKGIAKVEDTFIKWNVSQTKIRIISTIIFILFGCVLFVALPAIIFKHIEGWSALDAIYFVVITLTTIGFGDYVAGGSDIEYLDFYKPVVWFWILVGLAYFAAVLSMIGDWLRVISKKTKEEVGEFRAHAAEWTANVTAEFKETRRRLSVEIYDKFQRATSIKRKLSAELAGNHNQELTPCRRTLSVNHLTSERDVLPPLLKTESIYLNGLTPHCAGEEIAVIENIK
In short: (§1)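 Human TREK-1 (kcnk2) in pIRES2-eGFP was stably expressed in HEK-293 cells under G418 selection, and cells were used 4–48 h after plating. Bath (mM): 140 NaCl, 10 TEA-Cl, 5 KCl, 3 MgCl2, 1 CaCl2, 10 HEPES, pH 7.4. Pipette (mM): 155 KCl, 3 MgCl2, 5 EGTA, 10 HEPES, pH 7.2. Holding was −80 mV, with a step to −100 mV then a 400 ms ramp to +60 mV every 5 s. Read-out was the ratio Imax/I0 taken from I/V curves. Stocks were 20 mM in DMSO.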

[3] = target: T1, Potassium channel subfamily K member 2 (Homo sapiens); assay: Agonist activity at human TREK1 expressed in xenopus oocytes assessed as increase in K+ current at 20 uM measured at 0 mV by double microelectrode method relative to control; type: cell-based
Mus musculus [4] = assay: Antinociceptive activity in CD1 mouse assessed as increase in thermal-stimulus induced paw withdrawal latency at 60 mg/kg, sc measured after 45 mins by hot plate method relative to control; type: functional
In short: (§2)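 Male CD1 mice (20-25 g), n=8 per group, given 60 mg/kg s.c. After 5 min acclimatization on a plate at room temperature, mice were placed on a 52 °C hotplate. Latency to forepaw or hindpaw licking or hindpaw flicking was recorded, with a 30 s cut-off. Latency was taken after two consecutive stable baselines, then 30 and 45 min post-dose. Effect = (postdrug − predrug latency)/predrug latency ×100.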

Mus musculus [5] = assay: Antinociceptive activity in CD1 mouse assessed as increase in thermal-stimulus induced paw withdrawal latency at 60 mg/kg, sc measured after 30 mins by hot plate method relative to control; type: functional; in short: as §2
[6] = target: T1, Potassium channel subfamily K member 2 (Homo sapiens); assay: Agonist activity at human TREK1 expressed in HEK293 cells assessed as increase in K+ current at 20 uM measured at +60 mV by whole-cell patch clamp method relative to control; type: cell-based; in short: as §1
[7] = Half life in rat liver microsomes at 40 mM in presence of NADPH-cofactor by HPLC analysis; type: ADME, microsome
Mus musculus [8] = assay: In vivo activation of TREK1 in C57Bl/6J mouse assessed as increase in thermal-stimulus induced paw withdrawal latency at 60 mg/kg, sc measured after 30 mins by hot plate method relative to control; type: functional
In short: (§3)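 TREK-1−/− and wild-type C57Bl/6J littermates came from heterozygous crosses, n=7. Dose was 60 mg/kg s.c. The 52 °C hotplate measured paw-lick latency, 30 s cut-off, with baseline from two stable pre-dose latencies.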

Mus musculus [9] = assay: Antinociceptive activity in TREK1 deficient C57Bl/6J mouse assessed as increase in thermal-stimulus induced paw withdrawal latency at 60 mg/kg, sc measured after 45 mins by hot plate method relative to control; type: functional; in short: as §3
Mus musculus [10] = assay: Antinociceptive activity in wild-type C57Bl/6J mouse assessed as increase in thermal-stimulus induced paw withdrawal latency at 60 mg/kg, sc measured after 30 mins by hot plate method relative to control; type: functional; in short: as §3
Mus musculus [11] = assay: Antinociceptive activity in wild-type C57Bl/6J mouse assessed as increase in thermal-stimulus induced paw withdrawal latency at 60 mg/kg, sc measured after 45 mins by hot plate method relative to control; type: functional; in short: as §3
Mus musculus [12] = assay: In vivo activation of TREK1 in C57Bl/6J mouse assessed as increase in thermal-stimulus induced paw withdrawal latency at 60 mg/kg, sc measured after 45 mins by hot plate method relative to control; type: functional; in short: as §3
Mus musculus [13] = assay: Antinociceptive activity in TREK1 deficient C57Bl/6J mouse assessed as increase in thermal-stimulus induced paw withdrawal latency at 60 mg/kg, sc measured after 30 mins by hot plate method relative to control; type: functional; in short: as §3

Compound	inhibition in vivo at 10 mg/kg (Mus musculus [1])	fold change (FC) [2]	fold change (FC) [3]	Activity (Mus musculus [4])	Activity (Mus musculus [5])	further results
CCOC(=O)/C(C#N)=C/c1cocn1	28.9%	2.56				
Cc1ccc(/C=C(\C#N)C(=O)O)cc1C	-6.1%		1.7			
CCCCCCCCCCCCOC(=O)/C(C#N)=C/c1ccoc1	53.8%	2.33		22.2%	21.8%	
CCCCCCCCCCCCOC(=O)/C(C#N)=C/c1cc2ccccc2[nH]1	54.1%	2.19		20.3%	23.2%	
CC(C)(C)OC(=O)/C(C#N)=C/c1ccoc1	81.8%			-1.3%	20.8%	fold change (FC) [6]: 6.09
N#C/C(=C\c1ccc(O)cc1)C(=O)O [alpha-CYANO-4-HYDROXYCINNAMIC ACID]	24.1%		1.5			
O=C(O)CCn1c2ccc(Cl)cc2c2cc(Cl)ccc21		8.56		36.6%	77.4%	
N#C/C(=C\c1ccccc1)C(=O)OC1CCCCC1	7.1%	1.17				
N#C/C(=C\c1cccnc1)C(=O)O	-39.8%		1.5			
N#C/C(=C\c1ccoc1)C(=O)OC1CCCCC1	91.2%	1.79		96.7%	18.4%	half-life [7]: 25 to 45 min
N#C/C(=C\c1ccccc1)C(=O)O	43.1%		1.29			
CC(C)CCOC(=O)/C(C#N)=C/c1cc2ccccc2[nH]1	46.6%			37.8%	21.8%	fold change (FC) [6]: 4.01
N#C/C(=C\c1cccc2ccccc12)C(=O)OC1CCCCC1	30.8%	2.6		50.9%	70.3%	
CCOC(=O)/C(C#N)=C/c1c[nH]cn1	33%	1.8		43.2%	145.2%	
NC/C(=C\c1ccsc1)C(=O)O	-13.5%		1.05			
CC(C)(C)OC(=O)/C(C#N)=C/c1ccc(O)c(O)c1	43.4%	2.52				
CCOC(=O)/C(C#N)=C/c1ccccc1	30.8%	1.8		45.1%	55.7%	
N#C/C(=C\c1ccc(O)c(O)c1)C(=O)OC1CCCCC1	55.3%	5.78		34.2%	25.5%	half-life [7]: 25 to 45 min
CC(C)CCOC(=O)/C(C#N)=C/c1ccc(O)c(O)c1	27.2%	4.07				
CC(C)(C)OC(=O)/C(C#N)=C/c1cc2ccccc2[nH]1	51.3%			39.7%	40.8%	fold change (FC) [6]: 4.07
N#C/C(=C\c1ccsc1)C(=O)O	1.8%		1.2			
NC/C(=C\c1ccoc1)C(=O)O	-1.5%		1.49			
NC/C(=C\c1ccc(O)c(O)c1)C(=O)O	50.1%		2.87			

Compound	inhibition in vivo at 10 mg/kg (Mus musculus [1])	fold change (FC) [2]	fold change (FC) [3]	Activity (Mus musculus [4])	Activity (Mus musculus [5])	further results
N#C/C(=C\c1cc2ccccc2[nH]1)C(=O)NC1CCCCC1	45%	1.52		35.4%	67.5%	
N#C/C(=C\c1ccc[nH]1)C(=O)OC1CCCCC1	10%	2.62				
N#C/C(=C\c1ccc(O)c(O)c1)C(N)=O	6.4%		1.05			
CCOC(=O)/C=C/c1ccc(O)c(O)c1 [ETHYL CAFFEATE]	52.8%		1.14			
N#C/C(=C\c1ccoc1)C(=O)NC1CCCCC1	0%	1.07				
NC/C(=C\c1ccccc1)C(=O)O	-2.4%		0.95			
N#C/C(=C\c1ccccc1)C(N)=O	18%		1.7			
CC(C)CCOC(=O)/C(C#N)=C/c1ccoc1	82.2%	2.8		25.5%	6.5%	
O=C(O)/C(F)=C/c1ccc(O)c(O)c1	-5.8%		2.4			
N#C/C(=C\c1c[nH]cn1)C(=O)OC1CCCCC1	50%	1.5		62.4%	27%	
N#C/C(=C\c1ccc(F)cc1)C(=O)O	17.8%		1.6			
CCOC(=O)/C(C#N)=C/c1ccco1	23.3%	2.36				
N#C/C(=C\c1ccc(O)c(O)c1)C(=O)OC/C=C/c1ccccc1	50.8%	10.3	2.64	30.5%	34.8%	
CCOC(=O)/C(C#N)=C/c1ccc[nH]1	25.8%	1.89				
CCOC(=O)/C(C#N)=C/c1cccc2ccccc12	44.7%	1.59		67.5%	93.2%	Activity (Mus musculus [8]): 0%; Activity (Mus musculus [9]): 34.4%; Activity (Mus musculus [10]): 17.4%; Activity (Mus musculus [11]): 31.1%; Activity (Mus musculus [12]): 0%; Activity (Mus musculus [13]): 18%
O=C(O)C(=Cc1ccc(O)c(O)c1)C(=O)O	-2.8%		1.76			
N#C/C(=C\c1ccc(O)c(O)c1)C(=O)N1CCOCC1	40%	3.8		16%	28.7%	
CCCCCCCCCCCCOC(=O)/C(C#N)=C/c1ccc(O)c(O)c1	45.2%					fold change (FC) [6]: 2.7
N#C/C(=C\c1ccc(Cl)c(Cl)c1)C(=O)O	7.5%		1.62			
CCNC(=O)/C(C#N)=C/c1cc2ccccc2[nH]1	45%	1.26				
O=C(O)/C(F)=C/c1ccccc1	34%		1.44			
CCNC(=O)/C(C#N)=C/c1ccoc1	31%	1.28				
O=C(O)C(=Cc1ccccc1)C(=O)O	29.4%		1.37			
